Data reported in ChEMBL document CHEMBL2331235, “Solphenazines A-F, glycosylated phenazines from Streptomyces sp. strain DL-93” (J Nat Prod, 2013).
The source made the active and inactive calls. The rule behind the calls is not given here.

Legend:
Bacillus spizizenii = experiment: Antimicrobial activity against Bacillus subtilis ATCC 6633 by microbroth dilution assay; type: functional
Klebsiella pneumoniae = experiment: Antimicrobial activity against Klebsiella pneumoniae ATCC 13883 by microbroth dilution assay; type: functional
Vero [1] = experiment: (§1) Cytotoxicity against African green monkey Vero cells at 150 uM after 72 hrs by MTT assay; type: cell-based; settings: chlorocebus sabaeus, vero, 72 h, 150 µM
In short: (§2)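 Vero cells in MEM and HCT-116 cells in RPMI, each with 10% FBS, 1% penicillin–streptomycin and 1% Glutamax. Cells were seeded at 3.0 × 10^4 per well and left to adhere overnight. Medium was replaced, and compounds in DMSO were added to a final 150–0.1 μM. Cells were incubated 72 h at 37 °C in 4.5% CO2 (humidified), then viability was read by MTT.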

Pseudomonas aeruginosa = experiment: Antimicrobial activity against Pseudomonas aeruginosa ATCC 27853 by microbroth dilution assay; type: functional
Enterococcus faecalis = experiment: Antimicrobial activity against vancomycin-resistant Enterococcus faecalis ATCC 51299 by microbroth dilution assay; type: functional
Candida albicans = experiment: Antimicrobial activity against Candida albicans ATCC 10231 by microbroth dilution assay; type: functional
Cryptococcus neoformans = experiment: Antimicrobial activity against Cryptococcus neoformans ATCC 66031 by microbroth dilution assay; type: functional
Streptomyces scabiei [2] = experiment: Antimicrobial activity against Streptomyces scabies NRRL B 2795 at 25 ug/disk after 2 days by disk diffusion assay; type: functional
In short: (§3)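 S. scabies grown 5 days in liquid ISP2, diluted 1:10 in molten ISP2 agar. Paper discs carrying 25 μg compound (applied in 20 μL methanol) were set on a thin agar layer and overlaid with 10 mL of the seeded agar (double-layer method). Plates were incubated 2 days at 30 °C, and inhibition zone diameters were measured.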

Acinetobacter baumannii = experiment: Antimicrobial activity against Acinetobacter baumannii ATCC 19606 by microbroth dilution assay; type: functional; settings: ATCC 19606 = CIP 70.34 = JCM 6841
Staphylococcus aureus = experiment: Antimicrobial activity against methicillin-resistant Staphylococcus aureus ATCC 43300 by microbroth dilution assay; type: functional
HCT16 = experiment: (§4) Cytotoxicity against human […] cells after 72 hrs by MTT assay; type: functional, cell-based; in short: as §2
Streptomyces scabiei [3] = experiment: Antimicrobial activity against Streptomyces scabies LK 82 at 25 ug/disk after 2 days by disk diffusion assay; type: functional; in short: as §3
Escherichia coli [4] = experiment: Antimicrobial activity against Escherichia coli ATCC 25922 by microbroth dilution assay; type: functional
[5] = molecular target: T1, Topoisomerase I (Bos taurus) (UniProt Q2HPH0); experiment: Inhibition of calf thymus topoisomerase-1-mediated DNA intercalation using relaxed pBR322 after 15 mins
T1 sequence (whole entry): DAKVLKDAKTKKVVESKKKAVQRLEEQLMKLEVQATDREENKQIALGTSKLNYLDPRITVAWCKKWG
In short: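 Unwinding (intercalation) assay: relaxed pBR322 (0.3 μg) with 1 unit calf thymus Topo I in 50 mM Tris-HCl pH 7.5, 1 mM MgCl2, 0.5 mM DTT and 50 μg/mL BSA. Compound was added in DMSO, with ethidium bromide as control. After 15 min at 37 °C, reactions were treated with SDS and proteinase K and phenol-extracted. DNA was run on 1.2% agarose in TAE, and supercoiled DNA was quantified after staining.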

[6] = molecular target: DNA topoisomerase 2-alpha (Homo sapiens) (UniProt P11388); experiment: Inhibition of topoisomerase-2 (unknown origin)-mediated DNA cleavage […] by agarose gel electrophoresis
DNA topoisomerase 2-alpha (Homo sapiens), sequence (P11388 whole entry): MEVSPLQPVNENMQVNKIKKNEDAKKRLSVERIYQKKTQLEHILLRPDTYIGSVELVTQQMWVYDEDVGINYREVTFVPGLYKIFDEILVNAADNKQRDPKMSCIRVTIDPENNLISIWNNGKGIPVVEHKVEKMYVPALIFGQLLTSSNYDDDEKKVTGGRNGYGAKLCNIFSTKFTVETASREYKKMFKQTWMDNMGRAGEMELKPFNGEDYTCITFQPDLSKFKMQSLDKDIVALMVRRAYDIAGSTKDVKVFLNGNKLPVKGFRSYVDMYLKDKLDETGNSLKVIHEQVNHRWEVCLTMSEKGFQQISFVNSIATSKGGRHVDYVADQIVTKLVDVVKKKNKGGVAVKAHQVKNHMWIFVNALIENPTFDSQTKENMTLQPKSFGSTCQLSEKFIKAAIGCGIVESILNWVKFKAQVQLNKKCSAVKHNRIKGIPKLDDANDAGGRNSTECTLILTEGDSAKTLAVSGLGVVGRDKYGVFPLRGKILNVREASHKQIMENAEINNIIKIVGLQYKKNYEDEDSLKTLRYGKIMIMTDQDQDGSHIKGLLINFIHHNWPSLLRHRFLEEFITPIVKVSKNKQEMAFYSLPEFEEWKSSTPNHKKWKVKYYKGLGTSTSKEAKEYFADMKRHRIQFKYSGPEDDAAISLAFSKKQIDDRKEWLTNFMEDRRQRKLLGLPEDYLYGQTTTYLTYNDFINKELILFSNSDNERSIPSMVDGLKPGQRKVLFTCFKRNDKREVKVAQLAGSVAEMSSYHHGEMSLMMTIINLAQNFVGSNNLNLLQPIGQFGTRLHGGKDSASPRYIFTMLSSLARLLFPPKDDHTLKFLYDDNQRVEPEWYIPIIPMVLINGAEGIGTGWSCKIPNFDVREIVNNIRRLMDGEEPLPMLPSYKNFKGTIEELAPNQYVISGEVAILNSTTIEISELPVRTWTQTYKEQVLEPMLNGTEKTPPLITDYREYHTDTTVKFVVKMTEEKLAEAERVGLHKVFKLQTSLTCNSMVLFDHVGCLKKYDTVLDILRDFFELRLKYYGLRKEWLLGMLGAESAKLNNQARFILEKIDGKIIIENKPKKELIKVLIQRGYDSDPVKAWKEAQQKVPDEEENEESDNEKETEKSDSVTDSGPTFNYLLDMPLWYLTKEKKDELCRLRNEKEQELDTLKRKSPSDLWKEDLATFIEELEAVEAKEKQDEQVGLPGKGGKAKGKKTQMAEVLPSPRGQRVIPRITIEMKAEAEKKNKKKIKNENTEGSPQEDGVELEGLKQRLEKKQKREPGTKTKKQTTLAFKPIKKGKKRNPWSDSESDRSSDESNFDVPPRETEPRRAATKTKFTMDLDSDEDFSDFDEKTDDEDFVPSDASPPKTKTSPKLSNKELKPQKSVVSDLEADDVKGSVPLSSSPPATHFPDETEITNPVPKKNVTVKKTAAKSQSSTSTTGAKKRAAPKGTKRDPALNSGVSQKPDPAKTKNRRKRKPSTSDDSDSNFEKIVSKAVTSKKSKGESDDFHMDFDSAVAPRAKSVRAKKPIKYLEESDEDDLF
In short: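 Human Topo II cleavage assay: 5 units enzyme with 0.3 μg kDNA in the decatenation buffer without potassium glutamate, with etoposide as control. Reactions ran 10 min at 37 °C, then SDS to 1% for 10 min, then 40 mM EDTA and 100 μg/mL proteinase K for 1 h at 50 °C. Products were run on ethidium-containing 1.2% agarose. Linear DNA was compared with and without compound, at least in duplicate.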

[7] = molecular target: T1, Topoisomerase I (Bos taurus); experiment: Inhibition of calf thymus topoisomerase-1-mediated supercoiled plasmid DNA relaxation after 15 mins by agarose gel electrophoresis
In short: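 Calf thymus Topo I (0.5 unit) with negatively supercoiled pBR322 (0.3 μg) in 50 mM Tris-HCl pH 7.5, 1 mM MgCl2, 0.5 mM DTT and 50 μg/mL BSA. Camptothecin was the control. Reactions ran 15 min at 37 °C and were stopped on ice with an EDTA/sarkosyl loading dye. Relaxed versus supercoiled DNA was resolved by agarose gel, in duplicate.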

Escherichia coli [8] = experiment: Inhibition of Escherichia coli topoisomerase-2-mediated DNA cleavage after 15 mins by agarose gel electrophoresis
[9] = as §4; type: functional, cell-based; in short: as §2
[10] = molecular target: T2, DNA topoisomerase 1 (Homo sapiens) (UniProt P11387); experiment: Inhibition of topoisomerase-1 (unknown origin)-mediated DNA cleavage after 15 mins by agarose gel electrophoresis
T2 sequence (whole entry): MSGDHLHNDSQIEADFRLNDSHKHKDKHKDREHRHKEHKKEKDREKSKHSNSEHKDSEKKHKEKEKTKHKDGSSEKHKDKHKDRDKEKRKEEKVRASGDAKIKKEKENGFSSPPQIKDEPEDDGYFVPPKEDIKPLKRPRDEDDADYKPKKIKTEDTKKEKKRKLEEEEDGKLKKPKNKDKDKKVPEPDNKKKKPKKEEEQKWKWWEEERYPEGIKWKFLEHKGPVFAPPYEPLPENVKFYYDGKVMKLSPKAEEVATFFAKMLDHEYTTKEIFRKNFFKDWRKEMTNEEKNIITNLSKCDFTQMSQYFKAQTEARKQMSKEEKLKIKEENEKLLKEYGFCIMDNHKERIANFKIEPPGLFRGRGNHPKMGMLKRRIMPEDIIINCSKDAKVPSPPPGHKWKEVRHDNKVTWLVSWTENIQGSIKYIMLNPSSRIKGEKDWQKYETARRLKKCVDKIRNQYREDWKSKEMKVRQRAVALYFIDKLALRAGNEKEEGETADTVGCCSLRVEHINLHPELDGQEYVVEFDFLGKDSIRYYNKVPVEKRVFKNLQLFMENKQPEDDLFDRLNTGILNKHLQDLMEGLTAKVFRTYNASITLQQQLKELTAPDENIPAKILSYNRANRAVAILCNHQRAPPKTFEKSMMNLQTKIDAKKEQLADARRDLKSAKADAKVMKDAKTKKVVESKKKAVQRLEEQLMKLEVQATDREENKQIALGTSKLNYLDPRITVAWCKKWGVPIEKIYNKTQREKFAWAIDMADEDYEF
In short: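 Topo I cleavage assay: 2 units Topo I with 0.3 μg pBR322 in the unwinding buffer, with camptothecin as control. Reactions ran 10 min at 37 °C, then SDS to 1% for 10 min, then 40 mM EDTA and 100 μg/mL proteinase K for 15 min at 37 °C. DNA was phenol-extracted and run on 1.2% agarose containing 0.5 μg/mL ethidium bromide. Nicked DNA was compared with and without compound, at least in duplicate.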

Vero [11] = experiment: Cytotoxicity against African green monkey Vero cells after 72 hrs by MTT assay; type: cell-based; settings: Chlorocebus sabaeus; in short: as §2
[12] = as §1; type: cell-based; settings: chlorocebus sabaeus, Vero cells; read-out: GI; in short: as §2

Row | Structure (SMILES) | MIC (Bacillus spizizenii) | MIC (Klebsiella pneumoniae) | Activity (Vero [1]) | MIC (Pseudomonas aeruginosa) | MIC (Enterococcus faecalis) | MIC (Candida albicans) | MIC (Cryptococcus neoformans) | Activity (Streptomyces scabiei [2]) | MIC (Acinetobacter baumannii) | MIC (Staphylococcus aureus) | Activity (HCT16) | Activity (Streptomyces scabiei [3]) | MIC (Escherichia coli [4]) | other results
1 | O=C(O)c1cccc2nc3c(C(=O)O)cccc3nc12 | > 25 µg/mL | > 25 µg/mL | Non-toxic | > 25 µg/mL | > 25 µg/mL | > 25 µg/mL | > 25 µg/mL | inactive | > 25 µg/mL | > 25 µg/mL | inactive | inactive | > 25 µg/mL | –
2 | C[C@@H]1O[C@@H](OC(=O)c2ccc(O)cc2)[C@H](O)[C@H](O)[C@H]1O | > 25 µg/mL | > 25 µg/mL | – | > 25 µg/mL | > 25 µg/mL | > 25 µg/mL | > 25 µg/mL | inactive | > 25 µg/mL | > 25 µg/mL | – | inactive | > 25 µg/mL | –
3 | CNc1ccc(C(=O)O[C@@H]2O[C@@H](C)[C@H](O)[C@@H](O)[C@H]2O)cc1 | > 25 µg/mL | > 25 µg/mL | – | > 25 µg/mL | > 25 µg/mL | > 25 µg/mL | > 25 µg/mL | inactive | > 25 µg/mL | > 25 µg/mL | – | inactive | > 25 µg/mL | –
4 | C[C@@H]1O[C@@H](Oc2cccc3nc4c(C(=O)O)cccc4nc23)[C@H](O)[C@H](O)[C@H]1O [IZUMINOSIDE A] | > 25 µg/mL | > 25 µg/mL | Non-toxic | > 25 µg/mL | > 25 µg/mL | > 25 µg/mL | > 25 µg/mL | inactive | > 25 µg/mL | > 25 µg/mL | inactive | inactive | > 25 µg/mL | –
5 | C[C@@H]1O[C@@H](OC(=O)c2cccc3nc4c(C(=O)O)cccc4nc23)[C@H](O)[C@H](O)[C@H]1O [IZUMINOSIDE C] | > 25 µg/mL | > 25 µg/mL | Non-toxic | > 25 µg/mL | > 25 µg/mL | > 25 µg/mL | > 25 µg/mL | inactive | > 25 µg/mL | > 25 µg/mL | inactive | inactive | > 25 µg/mL | –
6 | C[C@@H]1O[C@@H](OC(=O)c2cccc3nc4c(C(=O)O[C@@H]5O[C@@H](C)[C@H](O)[C@@H](O)[C@H]5O)cccc4nc23)[C@H](O)[C@H](O)[C@H]1O [SOPHENAZINE A] | > 25 µg/mL | > 25 µg/mL | – | > 25 µg/mL | > 25 µg/mL | > 25 µg/mL | > 25 µg/mL | inactive | > 25 µg/mL | > 25 µg/mL | – | inactive | > 25 µg/mL | inhibition [5]: inactive; inhibition [6]: inactive; inhibition [7]: inactive; inhibition (Escherichia coli [8]): inactive; EC50 [9]: 18 µM; inhibition [10]: inactive; EC50 (Vero [11]): 84 µM
7 | CC(=O)O[C@@H]1[C@@H](O)[C@H](C)O[C@@H](OC(=O)c2cccc3nc4c(C(=O)O[C@@H]5O[C@@H](C)[C@H](O)[C@@H](O)[C@H]5O)cccc4nc23)[C@@H]1O [SOPHENAZINE B] | > 25 µg/mL | > 25 µg/mL | – | > 25 µg/mL | > 25 µg/mL | > 25 µg/mL | > 25 µg/mL | inactive | > 25 µg/mL | > 25 µg/mL | – | inactive | > 25 µg/mL | inhibition at 72 h, 150 µM [12]: 30%; EC50 [9]: 52 µM
8 | CC(=O)O[C@@H]1[C@@H](O)[C@H](C)O[C@@H](OC(=O)c2cccc3nc4c(C(=O)O[C@@H]5O[C@@H](C)[C@H](O)[C@@H](OC(C)=O)[C@H]5O)cccc4nc23)[C@@H]1O [SOPHENAZINE C] | > 25 µg/mL | > 25 µg/mL | – | > 25 µg/mL | > 25 µg/mL | > 25 µg/mL | > 25 µg/mL | inactive | > 25 µg/mL | > 25 µg/mL | – | inactive | > 25 µg/mL | –
9 | C[C@@H]1O[C@@H](OC(=O)c2cccc3nc4c(O[C@@H]5O[C@@H](C)[C@H](O)[C@@H](O)[C@H]5O)cccc4nc23)[C@H](O)[C@H](O)[C@H]1O [SOPHENAZINE D] | > 25 µg/mL | > 25 µg/mL | Non-toxic | > 25 µg/mL | > 25 µg/mL | > 25 µg/mL | > 25 µg/mL | inactive | > 25 µg/mL | > 25 µg/mL | inactive | inactive | > 25 µg/mL | –
10 | COC(=O)c1cccc2nc3c(O[C@@H]4O[C@@H](C)[C@H](O)[C@@H](O)[C@H]4O)cccc3nc12 [SOPHENAZINE E] | > 25 µg/mL | > 25 µg/mL | Non-toxic | > 25 µg/mL | > 25 µg/mL | > 25 µg/mL | > 25 µg/mL | inactive | > 25 µg/mL | > 25 µg/mL | inactive | inactive | > 25 µg/mL | –
11 | C[C@@H]1O[C@@H](Oc2cccc3nc4c(O[C@@H]5O[C@@H](C)[C@H](O)[C@@H](O)[C@H]5O)cccc4nc23)[C@H](O)[C@H](O)[C@H]1O [SOPHENAZINE F] | > 25 µg/mL | > 25 µg/mL | – | > 25 µg/mL | > 25 µg/mL | > 25 µg/mL | > 25 µg/mL | inactive | > 25 µg/mL | > 25 µg/mL | – | inactive | > 25 µg/mL | EC50 [9]: 45 µM
